Screens: PubChem BioAssay, several laboratories
In the library only some 2.6% were active in any assay of this set; here they are far more common.
EP2 modulator = EP2 receptor modulators, cAMP readout, primary screen, cell-based, HTRF cAMP, PGE2 stimulation | Prostaglandin E2 receptor EP2 subtype (Homo sapiens), P43116 | EP2-expressing cells, cAMP HTRF FRET, PGE2 co-stimulation | induction, % at 25 µM | actives 0.83% (n = 260,000);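 active = compounds whose cAMP rise, as percent of the full-agonist control response, exceeds 60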;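 also: rat C6 glioma line stably carrying human EP2 under a CMV promoter; the protocol text gives 20 µM as final concentration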
Target sequence (P43116 whole entry, looked up): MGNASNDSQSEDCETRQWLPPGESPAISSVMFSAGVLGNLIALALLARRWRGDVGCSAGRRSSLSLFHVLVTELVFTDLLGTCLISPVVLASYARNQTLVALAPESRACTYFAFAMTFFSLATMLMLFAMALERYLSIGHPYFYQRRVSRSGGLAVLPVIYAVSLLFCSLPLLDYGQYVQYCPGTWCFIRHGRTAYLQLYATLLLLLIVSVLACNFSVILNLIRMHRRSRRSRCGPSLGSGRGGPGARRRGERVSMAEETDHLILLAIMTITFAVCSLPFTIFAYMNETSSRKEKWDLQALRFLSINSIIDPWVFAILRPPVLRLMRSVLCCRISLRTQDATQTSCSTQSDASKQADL
MC4R antag cAMP = MC4R antagonists of cAMP signaling, primary screen, cell-based, TR-FRET, antagonist arm of biased-ligand search; Melanocortin receptor 4 (Homo sapiens), P32245; MC4R-expressing cells, MTII-stimulated cAMP, LANCE TR-FRET; inhibition, % at 6.5 µM; actives 0.48% (n = 360,000); AID 540295, 2011;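 active = inhibition above its plate's cutoff, the mean of tested wells on that plate plus 3 SD, cut at about 29% in these data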
Target sequence (P32245 whole entry, looked up): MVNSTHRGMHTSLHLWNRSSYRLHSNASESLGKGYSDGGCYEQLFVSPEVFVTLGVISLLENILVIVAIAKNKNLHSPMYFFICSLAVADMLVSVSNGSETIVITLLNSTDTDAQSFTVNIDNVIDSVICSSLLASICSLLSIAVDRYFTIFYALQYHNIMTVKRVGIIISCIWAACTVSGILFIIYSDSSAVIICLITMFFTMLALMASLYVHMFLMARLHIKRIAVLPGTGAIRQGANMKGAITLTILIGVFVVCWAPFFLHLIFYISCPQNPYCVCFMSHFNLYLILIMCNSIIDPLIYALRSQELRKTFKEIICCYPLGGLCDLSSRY
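Assay system: human MC4R-expressing U2OS cells; reagent: Melanotan II stimulation of cells; dosing: 6.5 µM single dose; timing: compound 30 min, challenge 1 h, detection 1 h; signal: TR-FRET cAMP assay; replicates: one well per compound, no replicates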
PGE2 EP2 inh = human EP2 receptor antagonists, primary screen, TR-FRET cAMP, C6 glioma cells; actives 0.52% (n = 260,000); C6 glioma cells expressing human EP2; cells stimulated with saturating PGE2; inhibition, % at 25 µM; AID 1422, 2008;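 active = percent inhibition above 40 after rounding to a whole number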;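 also: rat C6 glioma host cells with rolipram phosphodiesterase inhibitor present; the protocol text gives 20 µM as final concentration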
MC4R ag barr = MC4R agonists recruiting beta-arrestin, primary screen, cell-based, luminescence, agonist arm of biased-ligand search | Melanocortin receptor 4 (Homo sapiens), P32245 | U2OS MC4R beta-arrestin complementation; percent of melanotan II response, DMSO zero | activation, % at 8.9 µM | actives 0.98% (n = 360,000);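 active = activation above a per-plate cutoff, the mean activation of sample wells on that plate plus 3 SD, cut at about 8% in these data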
T cell HTS = modulators of CD8 T cell-vesicle binding, primary screen, mouse 2C CD8+ T cells, flow cytometry; 2C CD8+ T cell-vesicle binding; active compounds read low; actives 0.068% (n = 330,000); response (vesicle binding), % at 7 µM;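 active = response, share of CD8 T cells binding vesicles, and their 90th percentile fluorescence all below set limits, cut at about 80% in these data, passing the limit was not always enough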;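 also: values below 100% mean blocked vesicle binding to the CD8+ T cells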
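material = purified 2C TCR transgenic mouse naive CD8+ T cells | controls = Unloaded micro-vesicles (low), QL9 vesicles with 0.7% DMSO (high) | detection = cytometric PE anti-B7-1 and Alexa647 anti-CD8 signals after 1% paraformaldehyde fixation | incubation = binding step 1.5 h, 37 °C, antibody labelling 20 min, ice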
Granule exo inh = LAMP-1 surface exposure blockers, TALL-104 cells – cell-based, flow cytometry, MLPCN library, primary screen. TALL-104 LAMP-1 surface exposure; cells stimulated with thapsigargin and PMA. inhibition, % at 10 µM. actives 0.66% (n = 360,000);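 active = inhibition above about 55%, limit read from the data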
U2OS cAMP counter = nonselective cAMP signaling inhibitors, parental cells, counter-screen for MC4R biased antagonist project, cell-based, TR-FRET, U2OS, forskolin, triplicate. actives 26% (n = 1,600). LANCE TR-FRET. inhibition, % at 6.5 µM. shares compounds with MC4R antag cAMP;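 active = mean inhibition over triplicates above the low-control well mean plus 3 SD, set per campaign, cut at about 13% in these data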;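 also: signal is single emission at 671 nm which falls as cellular cAMP rises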
MC4R antag conf = MC4R cAMP antagonists, retest, confirmation, cell-based, TR-FRET | actives 27% (n = 1,600) | inhibition, % at 6.5 µM | shares compounds with MC4R antag cAMP | MC4R-expressing cells, MTII-stimulated cAMP | AID 602195, 2012; in the data active = inhibition above about 29%
Of the large screens only hits and unclear results are named; the others gave an inactive call (follow-up assays come after a bar, where shown); ! = not active in a repeat.

O=C(CNC(=O)c1ccc(Br)cc1)NCC(=O)OCC(=O)c1ccccc1	MC4R antag cAMP 42 | U2OS cAMP counter 14 | MC4R antag conf inactive
COCC(C)NC(=O)c1cccc(Cl)c1 (stereo not drawn)	none
CC1CN(S(=O)(=O)c2ccc(C(=O)N3c4ccccc4CC3C)cc2)CC(C)O1 (stereo not drawn)	MC4R antag cAMP 29 (no result: EP2 modulator, PGE2 EP2 inh) | U2OS cAMP counter inactive | MC4R antag conf inactive
O=C(Nc1ccccc1Cl)c1cc(C2CCCCN2C(=O)c2ccccc2)on1 (stereo not drawn)	MC4R antag cAMP 35 (no result: EP2 modulator, PGE2 EP2 inh, T cell HTS) | U2OS cAMP counter inactive | MC4R antag conf inactive
O=C(c1ccc([N+](=O)[O-])c(CS(=O)(=O)c2ccc(Cl)cc2)c1)N1CCCC1	none
CCOC(=O)c1sc(NC(=O)CCN2CCN(C)CC2)c(C(=O)OCC)c1C	none
FC(F)Oc1ccccc1NC(=S)NCCc1ccccc1	MC4R antag cAMP 32 (no result: EP2 modulator, PGE2 EP2 inh) | U2OS cAMP counter inactive | MC4R antag conf inactive
O=C(Nc1cccc2ccccc12)c1ccc2sc([C@H]3C[C@H](O)[C@@H](CO)O3)nc2c1	none (no result: EP2 modulator, PGE2 EP2 inh, T cell HTS)
C=CCN1CCN(C(c2ccccc2Cl)c2nnnn2C2CCCCC2)CC1 (stereo not drawn)	none (no result: MC4R antag cAMP, MC4R ag barr, T cell HTS, Granule exo inh)
Cc1ccc(-n2nc3ccc(NC(=O)c4ccco4)cc3n2)cc1	none
CCN1CCN(Cc2ccc(NC(=O)c3ccc(C)c(NC(=O)C4=NN(c5ccccc5)C(=O)C4)c3)cc2C(F)(F)F)CC1	none
CN(C)S(=O)(=O)c1ccc(N2CCCC2)c(C(=O)N2CCN(c3ccc([N+](=O)[O-])cc3)CC2)c1	MC4R antag cAMP 34 | U2OS cAMP counter inactive | MC4R antag conf inactive
COc1ccccc1N1CCN(C(=O)CCCNC(=O)Cn2cnc3sc(C)c(C)c3c2=O)CC1	MC4R antag cAMP 33 (no result: EP2 modulator, PGE2 EP2 inh) | U2OS cAMP counter inactive | MC4R antag conf inactive
COCC(C)NC(=O)c1cc(OC)cc(OC)c1 (stereo not drawn)	MC4R antag cAMP 36.4 | U2OS cAMP counter inactive | MC4R antag conf inactive
OC(c1ccc(Cl)c(Cl)c1)c1ncc(-c2ccc(Cl)cc2)[nH]1 (stereo not drawn)	none (no result: EP2 modulator, PGE2 EP2 inh, T cell HTS)
O=c1sc(N2CCN(c3ccc(F)cc3)CC2)nc2ccsc12	MC4R antag cAMP active | U2OS cAMP counter inactive | MC4R antag conf inactive
Cc1ccc(C)c(-c2cc(C(=O)Nc3cccc(C(=O)O)c3)c3ccccc3n2)c1	MC4R antag cAMP 35 | U2OS cAMP counter inactive | MC4R antag conf inactive
COc1ccc(C(=O)C2CCCN(C(=O)c3cccs3)C2)cc1F (stereo not drawn)	none
Cc1ncn(-c2ccc(C(=O)Oc3ccccc3)cn2)n1	MC4R antag cAMP 29 | U2OS cAMP counter inactive | MC4R antag conf inactive
Cc1ccc(S(=O)(=O)N2CCCCC2)cc1NC(=O)COC(=O)c1cc[n+]([O-])cc1	MC4R antag cAMP 29 | U2OS cAMP counter inactive | MC4R antag conf inactive
CCCCn1c(=O)[nH]c(=O)c2c1nc(-c1ccc(C#N)cc1)n2C1CCCC1	MC4R antag cAMP 29 (no result: PGE2 EP2 inh) | U2OS cAMP counter inactive | MC4R antag conf inactive
CC(C)OP(=O)(OC(C)C)C(Nc1ccc([N+](=O)[O-])cc1)c1cccc([N+](=O)[O-])c1 (stereo not drawn)	none
CCCNc1nc(C)cc(-c2cc(-c3ccc(Cl)cc3)on2)n1	none
CCn1c2ccccc2c2cc(/C=N/NC(=O)c3ccc(O)cc3)ccc21	MC4R antag cAMP 29 | U2OS cAMP counter inactive | MC4R antag conf inactive
CSCCC(NS(=O)(=O)c1ccc2c(c1)Cc1cc(S(=O)(=O)NC(CCSC)C(=O)O)ccc1-2)C(=O)O (stereo not drawn)	none (no result: EP2 modulator, PGE2 EP2 inh)
O=C(NCc1ccc2c(c1)OCO2)C(=O)NCC(c1ccco1)N1CCN(c2ccccc2)CC1 (stereo not drawn)	none
COc1cc(/C=N/NC(=O)c2ccccn2)ccc1OC(=O)c1ccc(Br)cc1	none (no result: EP2 modulator, PGE2 EP2 inh)
O=C(c1ccccn1)N1CCCC(N2CCN(Cc3ccc4c(c3)OCO4)CC2)C1 (stereo not drawn)	none (no result: EP2 modulator, PGE2 EP2 inh)
CC(C)c1nc2sc3c(=O)[nH]cnc3c2c2c1CCCC2	none
O=Cc1s/c(=N\S(=O)(=O)c2ccccc2)n(CCCCl)c1Cl	MC4R antag cAMP 45.9 (no result: T cell HTS) | U2OS cAMP counter inactive | MC4R antag conf inactive
O=C(CCl)NNC(=O)c1c(O)c2ccccc2[nH]c1=O	MC4R antag cAMP 31 | U2OS cAMP counter inactive | MC4R antag conf inactive
CC(C)c1ccc(C2/C(=C(/O)c3ccccc3)C(=O)C(=O)N2CCCN2CCOCC2)cc1 (stereo not drawn)	none (no result: EP2 modulator, PGE2 EP2 inh)
COc1ccc(N2CCN(c3nc(Cl)nc(Nc4ccc(F)cc4)n3)CC2)cc1	MC4R antag cAMP 38 | U2OS cAMP counter 14 | MC4R antag conf 55
Cc1ccc(S(=O)(=O)NCC(=O)OCC(=O)NC(=O)c2cccn2C)cc1	MC4R antag cAMP 34 (no result: PGE2 EP2 inh) | U2OS cAMP counter 26 | MC4R antag conf 40
Cc1cc(C#N)c(C)c(SCc2[nH]nc3c2C(c2ccccc2)C(C#N)=C(N)O3)n1 (stereo not drawn)	MC4R antag cAMP 31 | U2OS cAMP counter inactive | MC4R antag conf inactive
CC(C)Oc1ccc(CNC(=O)Cn2c(=O)c3cccn3c3cccnc32)cc1	none (no result: EP2 modulator, PGE2 EP2 inh)
O=C(COc1cccc2c1CCNC2=O)Nc1ccc(Cl)cc1	MC4R antag cAMP 29.0 (no result: EP2 modulator, PGE2 EP2 inh, T cell HTS) | U2OS cAMP counter inactive | MC4R antag conf inactive
CCc1cc2ccc(OC)cc2nc1SCC(=O)N1CCN(C(=O)c2ccco2)CC1	MC4R antag cAMP 33.6 | U2OS cAMP counter inactive | MC4R antag conf inactive
CCOCc1c(C(=O)NC2=Nc3ccccc3NC(CC)=C2C(=O)OCC)oc2ccccc12	MC4R antag cAMP 38 | U2OS cAMP counter 25 | MC4R antag conf inactive
COc1ccc(-c2cc(C(F)(F)F)nc(N3CCN(C)CC3)n2)cc1OC	none
Cc1cc(-c2ccc(S(=O)(=O)N3CCN(C)CC3)s2)on1	none (no result: EP2 modulator, PGE2 EP2 inh)
O=C1CNC(=O)/C1=C/c1ccc(Br)cc1	MC4R antag cAMP 32 | U2OS cAMP counter inactive | MC4R antag conf inactive
COC(=O)c1c(NC(=O)C2COc3ccccc3O2)sc2c1CCN(C(=O)OC)C2 (stereo not drawn)	MC4R antag cAMP 31.1 (no result: EP2 modulator, PGE2 EP2 inh, T cell HTS) | U2OS cAMP counter inactive | MC4R antag conf inactive
Cc1ccccc1OCC(=O)NNC(=O)CCc1ccccc1	none
O=C(O)CSc1nc2ccccc2nc1Cc1ccccc1F	MC4R antag cAMP 31 (no result: EP2 modulator, PGE2 EP2 inh) | U2OS cAMP counter inactive | MC4R antag conf inactive
